This passage reports Km, kcat and kcat/Km results from ChEMBL document CHEMBL1629653, “CMY-31 and CMY-36 cephalosporinases encoded by ColE1-like plasmids” (Antimicrob Agents Chemother, 2009).

The structures appear in SMILES notation. Some results are limits rather than exact numbers.

Assay [1] is described as follows: Activity of CMY-2 by spectrophotometry. Summed up: (§1)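 CMY β-lactamases purified from sonicated, ultracentrifuge-clarified extracts of E. coli DH5α clones (pB-cmy36, pB-cmy2) by Q- then S-Sepharose ion exchange (>90% pure by SDS-PAGE); steady-state hydrolysis kinetics measured spectrophotometrically, CMY-2 run in parallel.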
Assay [2] is described as follows: Ratio of Kcat to Km of CMY-2 by spectrophotometry. Summed up:
as §1

For the molecule `O=C(Cc1cccs1)N[C@@H]1C(=O)N2C(C(=O)O)=C(/C=C/c3ccc([N+](=O)[O-])cc3[N+](=O)[O-])CS[C@H]12`, in assay [1], the Km – broadly, the substrate concentration at which the rate is half of its maximum – amounted to 10 µM and the kcat – broadly, the maximal rate divided by the concentration of active sites – turned out to be 980 s⁻¹. For the same molecule, the kcat/Km (commonly the second-order rate constant that governs catalysis at low substrate concentration) in assay [2] came out at 9.8e+07 M⁻¹ s⁻¹.

Take `O=C(Cc1cccs1)N[C@@H]1C(=O)N2C(C(=O)[O-])=C(C[n+]3ccccc3)CS[C@H]12`: in assay [1], the Km came out at 120 µM and the kcat stood at 300 s⁻¹. The kcat/Km in assay [2] amounted to 2.5e+06 M⁻¹ s⁻¹.

Consider `CC1(C)S[C@@H]2[C@H](NC(=O)Cc3ccccc3)C(=O)N2[C@H]1C(=O)O`, for which, in assay [1], the Michaelis constant (Km) amounted to 0.4 µM and the kcat was 10 s⁻¹. For the same molecule, the kcat/Km in assay [2] is 2.5e+07 M⁻¹ s⁻¹.

In the case of `CO/N=C(\C(=O)N[C@@H]1C(=O)N2C(C(=O)O)=C(COC(C)=O)CS[C@H]12)c1csc(N)n1`, the kcat in assay [1] is less than 0.01 s⁻¹.
